Experimental data from ChEMBL document CHEMBL1155317, “Design and optimisation of potent gp120-CD4 inhibitors” (Bioorg Med Chem Lett, 2009).

Assays:
[1] = Inhibition of HIV1 NL4-3 gp160 assessed as inhibition of interaction between gp120 and host CD4 receptor by cell-cell fusion assay; set-up: species or system Human immunodeficiency virus 1
[2] = test system: Human immunodeficiency virus 1; assay: Antiviral activity against Human immunodeficiency virus 1 NL4-3 infected HeLaP4 cells after 5 days by beta-galactosidase reporter assay; type: functional, organism-based; conditions: Human immunodeficiency virus 1, NL4-3, HeLaP4, 120 h
Procedure, shortened: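 HeLa-P4 cells were premixed with NL4-3 virus and added at 10^5 cells/mL to wells containing diluted compound. Plates were incubated for 5 days at 37 °C in humidified 5% CO₂. Infection was quantified with a β-galactosidase reporter assay.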

[3] = Fraction of compound absorbed in rat at 1 mg/kg, iv and 1 mg/kg, po; type: ADME, organism-based; conditions: in vivo, read-out: Fabs
Rattus norvegicus [4] = assay: Unbound volume of distribution in rat at 1 mg/kg, iv and 1 mg/kg, po; type: ADME, organism-based; conditions: in vivo
[5] = Half life in rat at 1 mg/kg, iv and 1 mg/kg, po; type: ADME, organism-based; conditions: in vivo
[6] = Clearance in rat at 1 mg/kg, iv and 1 mg/kg, po; type: ADME, organism-based; conditions: in vivo
[7] = Bioavailability in rat at 1 mg/kg; type: ADME, organism-based; conditions: in vivo
Rattus norvegicus [8] = assay: Unbound clearance in rat at 1 mg/kg, iv and 1 mg/kg, po; type: ADME, organism-based; conditions: in vivo
[9] = test system: Human immunodeficiency virus 1; assay: Antiviral activity against Human immunodeficiency virus 1 isolate 04-116878_VL_241.32; type: functional
Procedure, shortened: (§1)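 Testing against these strains was contracted out and used the PhenoSense phenotypic antiviral assay.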

[10] = test system: Human immunodeficiency virus 1; assay: Antiviral activity against Human immunodeficiency virus 1 isolate 04-116886_VL_578.66; type: functional; procedure, shortened: as §1
[11] = test system: Human immunodeficiency virus 1; assay: Antiviral activity against Human immunodeficiency virus 1 isolate 04-116880_VL_696.65; type: functional; procedure, shortened: as §1
[12] = test system: Human immunodeficiency virus 1; assay: Antiviral activity against Human immunodeficiency virus 1 isolate 04-116875_VL_279.69; type: functional; procedure, shortened: as §1
[13] = test system: Human immunodeficiency virus 1; assay: Antiviral activity against Human immunodeficiency virus 1 isolate 04-116876_VL_969.72; type: functional; procedure, shortened: as §1
[14] = test system: Human immunodeficiency virus 1; assay: Antiviral activity against Human immunodeficiency virus 1 isolate 04-116873_VL_754.51; type: functional; procedure, shortened: as §1
[15] = test system: Human immunodeficiency virus 1; assay: Antiviral activity against Human immunodeficiency virus 1 isolate 04-116874_VL_560.34; type: functional; procedure, shortened: as §1
[16] = test system: Human immunodeficiency virus 1; assay: Antiviral activity against Human immunodeficiency virus 1 isolate 04-116883_VL_432.63; type: functional; procedure, shortened: as §1
[17] = test system: Human immunodeficiency virus 1; assay: Antiviral activity against Human immunodeficiency virus 1 HXB2; type: functional; procedure, shortened: as §1
[18] = test system: Human immunodeficiency virus 1; assay: Antiviral activity against Human immunodeficiency virus 1 isolate 04-116890_VL_781.45; type: functional; procedure, shortened: as §1
[19] = test system: Human immunodeficiency virus 1; assay: Antiviral activity against Human immunodeficiency virus 1 isolate 04-116872_VL_186.32; type: functional; procedure, shortened: as §1
[20] = test system: Human immunodeficiency virus 1; assay: Antiviral activity against Human immunodeficiency virus 1 isolate 04-116884_VL_328.45; type: functional; procedure, shortened: as §1
[21] = test system: Human immunodeficiency virus 1; assay: Antiviral activity against Human immunodeficiency virus 1 isolate 04-116870_VL_181.51; type: functional; procedure, shortened: as §1
[22] = test system: Human immunodeficiency virus 1; assay: Antiviral activity against Human immunodeficiency virus 1 isolate 04-116867_VL_837.51; type: functional; procedure, shortened: as §1
[23] = test system: Human immunodeficiency virus 1; assay: Antiviral activity against Human immunodeficiency virus 1 isolate 04-116882_VL_624.75; type: functional; procedure, shortened: as §1
[24] = test system: Human immunodeficiency virus 1; assay: Antiviral activity against Human immunodeficiency virus 1 isolate 04-116889_VL_440.85; type: functional; procedure, shortened: as §1
[25] = test system: Human immunodeficiency virus 1; assay: Antiviral activity against Human immunodeficiency virus 1 isolate 04-116892_VL_534.93; type: functional; procedure, shortened: as §1
[26] = test system: Human immunodeficiency virus 1; assay: Antiviral activity against Human immunodeficiency virus 1 isolate 04-116881_VL_338.52; type: functional; procedure, shortened: as §1
[27] = test system: Human immunodeficiency virus 1; assay: Antiviral activity against Human immunodeficiency virus 1 isolate 04-116879_VL_988.03; type: functional; procedure, shortened: as §1
[28] = test system: Human immunodeficiency virus 1; assay: Antiviral activity against Human immunodeficiency virus 1 isolate 04-116888_VL_113.66; type: functional; procedure, shortened: as §1
[29] = test system: Human immunodeficiency virus 1; assay: Antiviral activity against Human immunodeficiency virus 1 isolate 04-116877_VL_938.28; type: functional; procedure, shortened: as §1
[30] = test system: Human immunodeficiency virus 1; assay: Antiviral activity against Human immunodeficiency virus 1 isolate 04-116893_VL_193.95; type: functional; procedure, shortened: as §1
[31] = test system: Human immunodeficiency virus 1; assay: Antiviral activity against Human immunodeficiency virus 1 isolate 04-116885_VL_530.54; type: functional; procedure, shortened: as §1
[32] = test system: Human immunodeficiency virus 1; assay: Antiviral activity against Human immunodeficiency virus 1 isolate 04-116871_VL_781.69; type: functional; procedure, shortened: as §1
[33] = test system: Human immunodeficiency virus 1; assay: Antiviral activity against Human immunodeficiency virus 1 isolate 04-116868_VL_518.14; type: functional; procedure, shortened: as §1
[34] = test system: Human immunodeficiency virus 1; assay: Antiviral activity against Human immunodeficiency virus 1 isolate 04-116869_VL_833.52; type: functional; procedure, shortened: as §1
[35] = test system: Human immunodeficiency virus 1; assay: Antiviral activity against Human immunodeficiency virus 1 JRCSF; type: functional, Human immunodeficiency virus type 1 (JRCSF ISOLATE); procedure, shortened: as §1
[36] = Metabolic stability in human liver microsomes assessed as half life; type: ADME, Microsome

SMILES: CNC(=O)c1nccc2c(O[C@@H](C)C(=O)N3CCN(C(=O)c4ccccc4)C[C@H]3C)ccc(F)c12
- IC50 [1]: 0.031 µM
- IC50 [2]: 0.02 µM

SMILES: CNC(=O)c1cc(OC)c(O[C@@H](C)C(=O)N2CCN(c3nccc4[nH]cnc34)C[C@H]2C)cn1
- IC50 [1]: 0.024 µM
- IC50 [2]: 0.007 µM

SMILES: CNC(=O)c1nccc2c(O[C@@H](C)C(=O)N3CCN(C(=O)c4ccccc4)C[C@H]3C)cccc12
- Fa [3]: 55%
- Vdu (Rattus norvegicus [4]): 3.5 L/kg
- half-life [5]: 30 min
- IC50 [1]: 0.021 µM
- clearance [6]: 41 mL/min/kg
- bioavailability [7]: 45%
- CL free (Rattus norvegicus [8]): 90 mL/min/kg
- IC50 [2]: 0.0015 µM

SMILES: CNC(=O)c1cc(OC)c(O[C@@H](C)C(=O)N2CCN(c3nccc4[nH]ncc34)C[C@H]2C)cn1
- IC50 [1]: 0.024 µM
- IC50 [2]: 0.006 µM

SMILES: CNC(=O)c1ccc2c(O[C@@H](C)C(=O)N3CCN(C(=O)c4ccccc4)C[C@H]3C)cccc2n1
- IC50 [1]: 0.078 µM
- IC50 [2]: > 4 µM

SMILES: CNC(=O)c1cc(OC)c(O[C@@H](C)C(=O)N2CCN(C(=O)c3ccccc3)C[C@H]2C)cn1
- IC90 [9]: > 2.22 µM
- IC90 [10]: > 2.22 µM
- Fa [3]: 100%
- IC90 [11]: > 2.22 µM
- IC90 [12]: 0.213 µM
- IC90 [13]: 0.436 µM
- IC90 [14]: 0.021 µM
- IC90 [15]: 0.071 µM
- IC90 [16]: > 2.22 µM
- IC90 [17]: 0.013 µM
- IC90 [18]: 0.17 µM
- Vdu (Rattus norvegicus [4]): 2.2 L/kg
- IC90 [19]: > 2.22 µM
- IC90 [20]: 0.009 µM
- IC90 [21]: 0.044 µM
- IC50 [1]: 0.014 µM
- IC90 [22]: 0.383 µM
- IC90 [23]: 0.106 µM
- IC90 [24]: 0.056 µM
- IC90 [25]: > 2.22 µM
- IC90 [26]: 0.299 µM
- IC90 [27]: 0.242 µM
- IC90 [28]: > 2.22 µM
- IC90 [29]: 0.021 µM
- IC90 [30]: 0.354 µM
- IC90 [31]: 0.178 µM
- IC90 [32]: 0.009 µM
- IC90 [33]: 0.026 µM
- IC90 [34]: 0.122 µM
- IC90 [35]: 0.004 µM

SMILES: CNC(=O)c1ccc(O[C@@H](C)C(=O)N2CCN(C(=O)c3ccccc3)C[C@H]2C)c2ccncc12
- IC50 [1]: 21.2 µM

SMILES: CNC(=O)c1ccc(O[C@@H](C)C(=O)N2CCN(C(=O)c3ccccc3)C[C@H]2C)c2cccnc12
- IC50 [1]: 1.26 µM

SMILES: CNc1nccc2c(O[C@@H](C)C(=O)N3CCN(C(=O)c4ccccc4)C[C@H]3C)cccc12
- IC50 [1]: 0.061 µM

SMILES: CC(Oc1cccc2ncccc12)C(=O)N1CCN(C(=O)c2ccccc2)C[C@H]1C (some centres undefined)
- IC50 [1]: 0.099 µM
- IC50 [2]: 0.271 µM

SMILES: Cc1nc2c(OC(C)C(=O)N3CCN(C(=O)c4ccccc4)C[C@H]3C)cccc2o1 (some centres undefined)
- IC50 [1]: 2.04 µM

SMILES: CNC(=O)c1cc(OC)c(O[C@@H](C)C(=O)N2CCN(c3nccc4ccccc34)C[C@H]2C)cn1
- IC90 [9]: 0.23 µM
- IC90 [10]: 0.12 µM
- Fa [3]: 100%
- IC90 [11]: 0.276 µM
- IC90 [12]: 0.014 µM
- IC90 [13]: 0.037 µM
- IC90 [14]: 0.0013 µM
- IC90 [15]: 0.005 µM
- IC90 [16]: > 0.666 µM
- IC90 [17]: 0.0014 µM
- IC90 [18]: 0.144 µM
- Vdu (Rattus norvegicus [4]): 9.4 L/kg
- half-life [5]: 30 min
- IC90 [19]: 0.036 µM
- IC90 [20]: 0.0008 µM
- IC90 [21]: 0.006 µM
- IC50 [1]: 0.00029 µM
- IC90 [22]: 0.04 µM
- half-life [36]: 4 min
- IC90 [23]: 0.003 µM
- IC90 [24]: 0.005 µM
- IC90 [25]: 0.199 µM
- clearance [6]: 48 mL/min/kg
- bioavailability [7]: 21%
- IC90 [26]: 0.201 µM
- IC90 [27]: 0.008 µM
- CL free (Rattus norvegicus [8]): 198 mL/min/kg
- IC50 [2]: 0.00012 µM
- IC90 [28]: 0.324 µM
- IC90 [29]: 0.002 µM
- IC90 [30]: 0.023 µM
- IC90 [31]: 0.008 µM
- IC90 [32]: 0.0005 µM
- IC90 [33]: 0.001 µM
- IC90 [34]: 0.024 µM
- IC90 [35]: 0.0003 µM

SMILES: CNC(=O)c1cc(OC)c(O[C@@H](C)C(=O)N2CCN(c3nccc4ncccc34)C[C@H]2C)cn1
- IC50 [1]: 0.029 µM
- IC50 [2]: 0.126 µM

SMILES: CC(Oc1cccc2cnccc12)C(=O)N1CCN(C(=O)c2ccccc2)C[C@H]1C (some centres undefined)
- IC50 [1]: 0.103 µM
- IC50 [2]: 0.492 µM

SMILES: Cc1nc2c(OC(C)C(=O)N3CCN(C(=O)c4ccccc4)C[C@H]3C)cccc2[nH]1 (some centres undefined)
- IC50 [1]: 0.834 µM

SMILES: CC(Oc1cccc2nccnc12)C(=O)N1CCN(C(=O)c2ccccc2)C[C@H]1C (some centres undefined)
- IC50 [1]: 0.493 µM
